Published values of several laboratories.
Each line is one published result; the experiments were not run side by side.
ABL1 E255K phosphorylated: Tyrosine-protein kinase ABL1, phosphorylated (ABL1, Homo sapiens, UniProt P00519, E255K)

Structure (SMILES) | target | test | setting | measurement | value
CCCCC(=O)Nc1ccc(-c2ccc3ncn(CCC)c(=O)c3c2)cn1 | Tyrosine-protein kinase ABL1, non-phosphorylated (ABL1, Homo sapiens, UniProt P00519) | binding, competition with immobilised ligand | 0.5 µM | remaining binding | 85%
C=CC(=O)N1CCC([C@@H]2CCNc3c(C(N)=O)c(-c4ccc(Oc5ccccc5)cc4)nn32)CC1 | Tyrosine-protein kinase ABL1, phosphorylated (ABL1, Homo sapiens, UniProt P00519, M351T) | enzyme activity, inhibitor | 1 µM | inhibition | 0%
C1=C/COCc2cc(ccc2OCCN2CCCC2)Nc2nccc(n2)-c2cccc(c2)COC/1 | Tyrosine-protein kinase ABL1 (ABL1, Homo sapiens, UniProt P00519, F317L) | binding | 0.1 µM | remaining binding | 58%
[2H]c1cc(C)c(NC(=O)c2cnc(Nc3cc(N4CCCCC4)nc(C)n3)s2)c(Cl)c1 | Tyrosine-protein kinase ABL1 (ABL1, Homo sapiens, UniProt P00519) | enzyme activity, inhibitor | 100 pM | inhibition | > 50%
Cc1ccc(NC(=O)c2ccnc(C(F)(F)F)c2)cc1-c1cc(OCCO)nc(N2CCOCC2)c1 | Tyrosine-protein kinase ABL1 (ABL1, Homo sapiens, UniProt P00519, M351T) | binding | 1 µM | remaining binding | 100%
CC#CC(=O)N1CCC[C@H]1c1nc(-c2ccc(C(=O)Nc3ccccn3)cc2)c2c(N)nccn12 | Tyrosine-protein kinase ABL1, non-phosphorylated (ABL1, Homo sapiens, UniProt P00519, F317I) | enzyme activity, inhibitor | 1 µM | inhibition | 25%
CN1CCN(C(=O)c2ccc(NC(=O)Nc3ccc(N(C)c4ccnc(Nc5ccc(CS(C)(=O)=O)cc5)n4)cc3)cc2)CC1 | ABL1 E255K phosphorylated | binding, competition with immobilised ligand | 1 µM | remaining binding | 38%
COc1ccc2oc(-c3ccc4nc(N)oc4c3)c/c(=N\c3ccccc3NC(=O)CCN)c2c1 | Tyrosine-protein kinase ABL1 (ABL1, Homo sapiens, UniProt P00519, T315I) | cell-free assay | 1 µM | remaining signal | 103%
C[C@H]1CC[C@H](n2c3cnccc3c3cnc(Nc4ccc5c(n4)CCN(C(=O)CO)C5)nc32)CC1 | ABL1 E255K phosphorylated | binding, competition with immobilised ligand | 1 µM | remaining binding | 77%
CO[C@@H]1[C@H](N(C)C(=O)c2ccccc2)C[C@H]2O[C@]1(C)n1c3ccccc3c3c4c(c5c6ccccc6n2c5c31)C(=O)NC4 | Tyrosine-protein kinase ABL1, non-phosphorylated (ABL1, Homo sapiens, UniProt P00519, Q252H) | enzyme activity, inhibitor | 1 µM | inhibition | 0%
N#Cc1ccc(NC(=O)Nc2ccccc2)cc1 | ABL1 E255K phosphorylated | cell-free assay, competition with immobilised ligand | 25 µM | remaining binding | 92%
